Measured values gathered from unrelated publications.
CYP2C8: Cytochrome P450 2C8 (CYP2C8, Homo sapiens, UniProt P10632)
CYP2C9: Cytochrome P450 2C9 (CYP2C9, Homo sapiens, UniProt P11712)

CSc1ccccc1C(=O)NCCn1cc(C(=O)NCc2cccc(C)n2)c(=O)c2cc3c(cc21)OCO3 — IC50 (CYP2C8; enzyme activity, inhibitor; human, liver microsomes; 20 min, without NADPH, with preincubation): > 100 µM
Cc1cccc(-c2nnc(N[C@@H](Cc3ccc(C#N)cc3)C(=O)N3CCc4ccccc43)o2)c1 — half-life (metabolic stability; rat, liver microsomes; 10 µM, pH 7.4): 18 min
COc1ccc(-c2coc3cc(O[C@@H]4O[C@H](CO)[C@@H](O)[C@H](O)[C@H]4O)ccc3c2=O)cc1O — IC50 (CYP2C9; enzyme activity, inhibitor; human, liver microsomes): > 200 µM
CN(C)C(=O)c1cc2cnc(Nc3ccc(-c4ccc5c(=O)cc(N6CCOCC6)oc5c4)cc3)nc2n1C1CCCC1.Cl — AUC(0-inf) (BALB/c mouse, plasma; oral, 20 mg/kg): 7810 ng·h/mL
OCc1ccc(-c2nn(Cc3ccncc3)c3cccnc23)o1 — half-life (metabolic stability; rat, liver microsomes; 1 µM, pH 7.4): 19 min
Cc1ccc(-c2nnc(N[C@@H](Cc3ccc(C#N)cc3)C(=O)N3CCc4ccccc43)o2)cc1 — half-life (metabolic stability; rat, liver microsomes; 10 µM, pH 7.4): 14 min
Cc1ccc(OCC(=O)N[C@@H](Cc2c[nH]c3ccccc23)C(=O)OC(C)C)cc1 — half-life (chemical stability; simulated intestinal fluid): > 300 min
OCc1ccc(-c2nn(Cc3ccccc3)c3ccccc23)o1 — half-life (metabolic stability; rat, liver microsomes; 1 µM, pH 7.4): 6 min
CC(=O)O[C@@H]1[C@@H](O)[C@H](O[C@H]2CC[C@]34C[C@]35CC[C@]3(C)[C@@H]([C@@]6(C)CC[C@@H](C(C)(C)O)O6)[C@@H](O)C[C@@]3(C)[C@@H]5C[C@H](O[C@@H]3O[C@H](CO)[C@@H](O)[C@H](O)[C@H]3O)[C@H]4C2(C)C)OC[C@H]1O — IC50 (CYP2C9; enzyme activity, inhibitor; human, liver microsomes): > 200 µM
OCc1ccc(-c2nn(Cc3ccccn3)c3ccccc23)o1 — half-life (metabolic stability; rat, liver microsomes; 1 µM, pH 7.4): 11 min
CSc1ccccc1C(=O)NCCn1cc(C(=O)NCc2cccc(C)n2)c(=O)c2cc3c(cc21)OC(F)(F)O3 — IC50 (CYP2C8; enzyme activity, inhibitor; human, liver microsomes; 20 min, without NADPH, with preincubation): > 100 µM
